Fewer inactive variants are shown than the library holds.
B1: tRNA (parent)
chain: GUUCCGUUGGCGUAAUGGUAACGCGUCUCCCUCCUAAGGAGAAGACUGCGGGUUCGAGUCCCGUACGGAACG

Variants of: B1
Assay: yeast fitness relative to wild type (ratio to wild type); higher = fitter; tRNA-Arg(CCU), competitive growth, 37 C, YPD
Outline: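 Variants of the tRNA-Arg(CCU) gene were chemically synthesised with a 3% per-site mutation rate across 69 sites and placed at the native genomic locus in Saccharomyces cerevisiae. Six parallel replicates of the pooled strains were competed in YPD at 37°C for 24 hours, and gene amplicons from the start and end populations were read by 100-nucleotide paired-end sequencing. Darwinian fitness relative to wild type was derived from changes in genotype frequencies. Genotypes required ≥ 100 starting reads, and estimates < 0.5 were set to 0.5.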

**Q.** With GUACCGUUGGCAUAAUGGUAACGUGUCUCCCUCCUAAGGAGAAGUCUGCGGGUUCGAGUCCCGCACGGAACG [U3A G12A C24U A45U U64C] as the variant, how does the yeast fitness read?
**A.** ≤ 0.5

**Q.** For GUUCCGUUGGCGUAAUGGUAACGCGUCUCCCUCCUAAGGAGAAGAUUGCGGGUUCGAGUCCCGCACGGAACG [C46U U64C], which yeast fitness is on record?
**A.** 1.01

**Q.** Which yeast fitness does the source give for GUUCGGUUGGCGUAAUGGUUACGCGUCUCCCUCCUAAGGAGAAGAUUGCGGGUUCGAGUCCCGUACGGAACG [C5G A20U C46U] here?
**A.** 0.601

**Q.** Which yeast fitness does the source give for GUUCCGUUGGCGUAAUGGUAACGCGUCUCCCUUCUAUGGAGAAGACUGCGGGUUCGAGUGCCGUACGGCACG [C33U A37U C60G A69C] here?
**A.** ≤ 0.5

**Q.** Which yeast fitness does the source give for GUACCGUAGGCGCAAUGGUAACGCGUCUCCGUCCUAAGGCGAAGACUGCGGGUUCGAGUCCCGUACGGAACG [U3A U8A U13C C31G A40C] here?
**A.** ≤ 0.5

**Q.** With GUUCCGUUGGCGUAAUGGUCACGUGUCUCCCUCCUAAGGAGACGACUGCGGGUUCGAGUCCCGUACGGAACG [A20C C24U A43C] as the variant, how does the yeast fitness read?
**A.** ≤ 0.5

**Q.** With GUUACGUUGGCGUAAUGGAAACGCGUCUCCCUCCUAAGGAGAAGACUGCGGGUUCGAGUCCCGUACGGAACG [C4A U19A] as the variant, how does the yeast fitness read?
**A.** 0.854

**Q.** With GUUCCGUUGGCGUAAUGGUAACGAGUUUCUCUCCUAAGGAGAAGACUGCGGCUUCGAGUCCCGUACGGAACG [C24A C27U C30U G52C] as the variant, how does the yeast fitness read?
**A.** 0.596

**Q.** For GUUCCGUUGGAGUAAUGGUAACGCGUCUCCUUCCUAAGGAGAAGACUGCGGGAUCGAGUCCCGUACGGAACG [C11A C31U U53A], which yeast fitness is on record?
**A.** 0.513

**Q.** Which yeast fitness does the source give for GUUCCGUUGGCGUAAUGGUAACGCGUCUCCCUCCUAAGGUGAAGACUGUGGGUUCGAGUCCCGUACGGAACG [A40U C49U] here?
**A.** 0.856

**Q.** For GUUCCGUUGGCGUCAUGGUAACGCGUCUCCCUCCUAAGGAGAAGUCUACGGGUUCGAGUCCCGUACGGAACG [A14C A45U G48A], which yeast fitness is on record?
**A.** ≤ 0.5

**Q.** For GUUUCGUUGGCGUAAUGGAAACGCGUCUCCCUCCUAGGGAGAACACUGCGGGUUCGUGUCCCGUACGCAACG [C4U U19A A37G G44C A57U G68C], which yeast fitness is on record?
**A.** ≤ 0.5

**Q.** With GAUCCGUUGGCGUAAUGGUAGCGCGUCUUCCUCCUAAGGUGAAGACUGCGGGUUCGAGUCCCAUACGGUACG [U2A A21G C29U A40U G63A A69U] as the variant, how does the yeast fitness read?
**A.** ≤ 0.5

**Q.** With GUUGCGUUGGCGUAAGGGUAACGCGUCUCUCUCAUAAGGAGAAGACUGCGGGGUCGAGUCCCGUACGGAACG [C4G U16G C30U C34A U53G] as the variant, how does the yeast fitness read?
**A.** ≤ 0.5

**Q.** With GCUCCGUUGGCGUAAUGGUAACGCGUCUCCCCCCAAAGGAGAAGACUGCGGGUUCAAGUCCCGUACGGAACG [U2C U32C U35A G56A] as the variant, how does the yeast fitness read?
**A.** ≤ 0.5

**Q.** With GUUCCGUUGGCGUAAUGGUAACGCAUCUCCCUCCUACCGAGAAGACUGCGGGUUCGAGUUCUGUACGGUACG [G25A A37C G38C C60U C62U A69U] as the variant, how does the yeast fitness read?
**A.** ≤ 0.5

**Q.** Which yeast fitness does the source give for GUUCCGUUGGCGUAAUAGUAACGCGUCUCCAUUCUAAGGAGAAGACUGCGGGUUCGAGUCCCGUACGGAACG [G17A C31A C33U] here?
**A.** ≤ 0.5

**Q.** Which yeast fitness does the source give for GUUCCGUUCGCGUAAUGGUAACGCGUCUCCCUACUAAGGAGACGACUGCGGGUUCGAGUCCCGUACGGAACG [G9C C33A A43C] here?
**A.** ≤ 0.5

**Q.** For GUUCCGUUGGCGUAAUGGUAACGCGUCUCCUUCCUAAGGAGAAGACAGCGGGUUCGAGUCUCGUACGGACCG [C31U U47A C61U A70C], which yeast fitness is on record?
**A.** ≤ 0.5

**Q.** For GUUCCGUUGGCGUAAUAGUAACGCGUCUUCCUCCGACCGAGAAGACUGGGGGUUCGAGUCCCGUACGGAACG [G17A C29U U35G A37C G38C C49G], which yeast fitness is on record?
**A.** 0.545

**Q.** Which yeast fitness does the source give for GUUCGGUCGGCGUAAUGGUAACGCGUGUCCCUGCAAAGGAGAAGACUGUGGGUUCGAGUCCCGUACGGAACG [C5G U8C C27G C33G U35A C49U] here?
**A.** ≤ 0.5

**Q.** Which yeast fitness does the source give for GAUCCGUUGGCGUAAUGGUAACGCGUCACCCUCCUACGGAGAAGACUGCGGGUUCGAGUCCCGCGCGGAACG [U2A U28A A37C U64C A65G] here?
**A.** ≤ 0.5

**Q.** For GUUCCGUUGGCGUGAUGGUAACGCGUCUCCCUCCUAAGGAGAAGACUACGGGUUCGAGUCACGUACGUAACG [A14G G48A C61A G68U], which yeast fitness is on record?
**A.** ≤ 0.5

**Q.** With GUUCCGUUGGCGUAAUGGUAACGCGUCUUCCUCCGAAGGAGAAGACUGCGGGUUCGAGUCCUGUACGGAACG [C29U U35G C62U] as the variant, how does the yeast fitness read?
**A.** ≤ 0.5

**Q.** For GUUCCGUUGCCGUAAUGGUAACGCGUCUCCCUCCUAAGGAGAAGACUGUGGGUUCGAGUCCUGUACGGAACG [G10C C49U C62U], which yeast fitness is on record?
**A.** ≤ 0.5

**Q.** For GUUACGUUGGCGUAAUGGUAACGCGUCUCCCUCCUAAGGAGAACACUGCGGGUUCGAGUCCCGUACGGAACG [C4A G44C], which yeast fitness is on record?
**A.** 0.742

**Q.** For GUUCCGUUGGCGUAAUGGUACCGCGUCUCCCUCCUAAGGAGAACACUGCGGGUUCGGGUCCCGUACGCAACG [A21C G44C A57G G68C], which yeast fitness is on record?
**A.** 0.66

**Q.** With GUUCCGUUGCCGUACUGGUACCGCGUCUCCCUCCUAAGGAGAAGACUGCGGGUUCGAGUCCCGUACGGUACG [G10C A15C A21C A69U] as the variant, how does the yeast fitness read?
**A.** ≤ 0.5

**Q.** With GUUCCGAUAGCGAAAUGGUAACGCGUCUCCCUCCUAAGGAGAAGACUGCGGGUUCAAGUCCCGUACGGAACG [U7A G9A U13A G56A] as the variant, how does the yeast fitness read?
**A.** 0.535

**Q.** Which yeast fitness does the source give for GUUCCGUUGGCGCAAUGGUAACGCGUCUCCCUCCUAAGGAGAAGACUGCGGGUUCGAGUCCCAUACGGAACG [U13C G63A] here?
**A.** 0.937

**Q.** For GUUUCGUUGGCGUAAUGGUAACGCGUCUCCCUCCUAAGGAGAAGACUGCGGGUUCGAGUCCCGUACAGUACG [C4U G67A A69U], which yeast fitness is on record?
**A.** 0.684

**Q.** Which yeast fitness does the source give for GUUACGUUGACGUAAUGGUAACACGUCCCCCUCCUAAGGAGAAGACUGCGGGUUGGAGUACCGUACGGAACG [C4A G10A G23A U28C C55G C60A] here?
**A.** ≤ 0.5

**Q.** For GUUCCGUUGGCGUAAUGGUAACGCGUCUCUCUCCUAAGGCGCAGACUGCGGGUUCGAGUCCCGUACGUAACG [C30U A40C A42C G68U], which yeast fitness is on record?
**A.** ≤ 0.5

**Q.** For GUUCCAUUGGCGUAAUGGUAACGCGUCUCCAUCCUAAGGAGAAGACUGCGGGUUGGAGUCCCGUAAGGAACG [G6A C31A C55G C66A], which yeast fitness is on record?
**A.** ≤ 0.5

**Q.** Which yeast fitness does the source give for GUUGCGUUGGCGUAAUGGUAACGCGUCUCCCUCCUAAGGUGCAGACUGCGGGUUCGGGUCCGGUACGGAACG [C4G A40U A42C A57G C62G] here?
**A.** ≤ 0.5

**Q.** Which yeast fitness does the source give for GUUUCGUUCGCGUAAUGGUAACGCGUCUCCCUGCUAAGGAGAAGACUGAGGGUUCGAGUCCCGUACGGAGCG [C4U G9C C33G C49A A70G] here?
**A.** ≤ 0.5

**Q.** Which yeast fitness does the source give for GUUCCGUUGGCGUAACGGUAACGGGUCACCCUCCUAAGGAGAAGACUGCGGGUUCGAGUCCCGUACGGAACG [U16C C24G U28A] here?
**A.** ≤ 0.5

Reference: the RNAGym collection of RNA variant scans (doi:10.1126/science.aae0568)
